Laboratory results published in ChEMBL document CHEMBL1909521, “A class of novel N-(1-methyl-β-carboline-3-carbonyl)-N'-(aminoacid-acyl)-hydrazines: aromatization leaded design, synthesis, in vitro anti-platelet aggregation/in vivo anti-thrombotic evaluation and 3D QSAR analysis” (Eur J Med Chem, 2011).
Where a name gives a salt, the structure may show the parent alone.

What was measured:
[1] = Antiaggregatory activity in pig platelets assessed as inhibition of platelet-activating factor-induced platelet aggregation after 5 mins; assay type: functional, cell-based; conditions: Sus scrofa
How it was run: (§1)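 Pig blood (6 pigs) was spun at 1000 rpm for 10 min to give PRP, then 1500 rpm for 10 min to give PPP. PRP was adjusted to 2×10^8 platelets/ml with autologous PPP. Compound (final 100 µM to 0.001 µM, diluted in NS) or NS was added before agonist: ADP 10 µM, AA 350 µM or PAF 0.1 µM final. Aggregation was read optically at 37 °C for 5 min, in sixplicate. IC50 came from the concentration–inhibition curve.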

[2] = Antiaggregatory activity in pig platelets assessed as inhibition of adenosine diphosphate-induced platelet aggregation after 5 mins; assay type: functional, cell-based; conditions: Sus scrofa; how it was run: as §1
[3] = Antiaggregatory activity in pig platelets assessed as inhibition of arachidonic acid-induced platelet aggregation after 5 mins; assay type: functional, cell-based; conditions: Sus scrofa; how it was run: as §1
Rattus norvegicus [4] = experiment: Antithrombotic activity in Wister rat assessed as reduction of thrombus weight at 10 nmol/kg, po (reference value: 31.87 +/- 1.71 mg); assay type: functional
Rattus norvegicus [5] = experiment: Antithrombotic activity in Wister rat assessed as reduction of thrombus weight at 10 nmol/kg, po (reference value: 28.21 +/- 1.11 mg); assay type: functional
Rattus norvegicus [6] = experiment: Antithrombotic activity in Wister rat assessed as reduction of thrombus weight at 160 to 165 umol/kg, po (reference value: 31.87 +/- 1.71 mg); assay type: functional
Rattus norvegicus [7] = experiment: Antithrombotic activity in Wister rat assessed as reduction of thrombus weight at 1 nmol/kg, po (reference value: 31.87 +/- 1.71 mg); assay type: functional
[8] = Antiplatelet activity in rabbit platelets assessed as inhibition of collagen-induced platelet aggregation; assay type: functional, cell-based; conditions: Oryctolagus cuniculus
Rattus norvegicus [9] = experiment: Antithrombotic activity in Wister rat assessed as reduction of thrombus weight at 0.1 nmol/kg, po (reference value: 31.87 +/- 1.71 mg); assay type: functional
Rattus norvegicus [10] = experiment: Antithrombotic activity in Wister rat assessed as reduction of thrombus weight at 0.01 nmol/kg, po (reference value: 31.87 +/- 1.71 mg); assay type: functional
Rattus norvegicus [11] = experiment: Antithrombotic activity in po dosed Wister rat assessed as reduction of thrombus weight; assay type: functional, organism-based

Compound | IC50 [1] [µM] | IC50 [2] [µM] | IC50 [3] [µM] | Activity (Rattus norvegicus [4]) [mg] | Activity (Rattus norvegicus [5]) [mg] | Activity (Rattus norvegicus [6]) [mg] | Activity (Rattus norvegicus [7]) [mg] | IC50 [8] [µM] | Activity (Rattus norvegicus [9]) [mg] | Activity (Rattus norvegicus [10]) [mg] | Activity (Rattus norvegicus [11])
Cc1nc(C(=O)NNC(=O)CNC(=O)OC(C)(C)C)cc2c1[nH]c1ccccc12 | 348 | 722 | 20.7 | 26.83 | 23.74 |  |  |  |  |  | 
CSCC[C@H](NC(=O)OC(C)(C)C)C(=O)NNC(=O)c1cc2c([nH]c3ccccc32)c(C)n1 | 52.9 | 417 | 21.7 | 20.96 | 18.55 |  |  |  |  |  | 
CC(=O)Oc1ccccc1C(=O)O [ASPIRIN] |  |  |  |  |  | 18.86 |  |  |  |  | 
Cc1nc(C(=O)NNC(=O)[C@@H](N)CO)cc2c1[nH]c1ccccc12 | 52.9 | 50.9 | 9 |  |  |  | 24.78 |  |  |  | 
Cc1nc(C(=O)NNC(=O)[C@@H](N)Cc2ccc(O)cc2)cc2c1[nH]c1ccccc12 | 37.4 | 74.6 | 1.7 |  |  |  | 18.56 |  |  |  | 
Cc1nc(C(=O)NNC(=O)[C@H](C)N)cc2c1[nH]c1ccccc12 | 47.4 | 58.9 | 6.7 |  |  |  | 24.39 |  |  |  | 
CSCC[C@H](N)C(=O)NNC(=O)c1cc2c([nH]c3ccccc32)c(C)n1 | 13.4 | 58.9 | 4.7 |  |  |  | 23.43 |  |  |  | 
Cc1nc(C(=O)NNC(=O)[C@@H](N)CC(=O)OCc2ccccc2)cc2c1[nH]c1ccccc12 | 52.9 | 81.7 | 3.7 |  |  |  | 23.23 |  |  |  | 
Cc1nc(C(=O)NNC(=O)[C@H](Cc2c[nH]c3ccccc23)NC(=O)OC(C)(C)C)cc2c1[nH]c1ccccc12 | 4.3 | 21.7 | 0.6 | 21.52 | 19.04 |  |  |  |  |  | 
Cc1nc(C(=O)NNC(=O)[C@H](Cc2ccc(O)cc2)NC(=O)OC(C)(C)C)cc2c1[nH]c1ccccc12 | 12.7 | 152 | 13 | 23.73 | 21 |  |  |  |  |  | 
COc1ccc2c3c([nH]c2c1)C(C)=NCC3 [HARMALINE] |  |  |  |  |  |  |  | 130 |  |  | 
Cc1nc(C(=O)NNC(=O)[C@H](CCC(=O)OCc2ccccc2)NC(=O)OC(C)(C)C)cc2c1[nH]c1ccccc12 | 362 | 524 | 6.3 | 22.2 | 19.65 |  |  |  |  |  | 
Cc1nc(C(=O)NNC(=O)[C@@H](N)CC(N)=O)cc2c1[nH]c1ccccc12 | 39.7 | 65.8 | 6.2 |  |  |  | 23.97 |  |  |  | 
Cc1nc(C(=O)NNC(=O)[C@@H]2CCCN2C(=O)OC(C)(C)C)cc2c1[nH]c1ccccc12 | 134 | 166 | 20.6 | 23.04 | 20.39 |  |  |  |  |  | 
CC1=NCCc2c1[nH]c1cc(O)ccc21 [HARMALOL] |  |  |  |  |  |  |  | 130 |  |  | 
Cc1nc(C(=O)NNC(=O)[C@@H](N)[C@@H](C)O)cc2c1[nH]c1ccccc12 | 20.9 | 24.8 | 5.2 |  |  |  | 23.65 |  |  |  | 
Cc1nc(C(=O)NNC(=O)[C@@H](N)Cc2cnc[nH]2)cc2c1[nH]c1ccccc12 | 42.5 | 25.7 | 0.2 |  |  |  | 18.1 |  |  |  | 
Cc1nc(C(=O)NNC(=O)[C@H](CO)NC(=O)OC(C)(C)C)cc2c1[nH]c1ccccc12 | 119 | 276 | 19.9 | 21.1 | 18.67 |  |  |  |  |  | 
Cc1nc(C(=O)NNC(=O)[C@@H](N)CCC(=O)OCc2ccccc2)cc2c1[nH]c1ccccc12 | 64.3 | 58.9 | 2.3 |  |  |  | 18.8 |  |  |  | 
COc1ccc2c(c1)[nH]c1c(C)nccc12 [HARMINE] |  |  |  |  |  |  |  | 130 |  |  | 

Compound | IC50 [1] [µM] | IC50 [2] [µM] | IC50 [3] [µM] | Activity (Rattus norvegicus [4]) [mg] | Activity (Rattus norvegicus [5]) [mg] | Activity (Rattus norvegicus [6]) [mg] | Activity (Rattus norvegicus [7]) [mg] | IC50 [8] [µM] | Activity (Rattus norvegicus [9]) [mg] | Activity (Rattus norvegicus [10]) [mg] | Activity (Rattus norvegicus [11])
Cc1nc(C(=O)NNC(=O)[C@@H](NC(=O)OC(C)(C)C)[C@@H](C)O)cc2c1[nH]c1ccccc12 | 31.9 | 531 | 4.7 | 22.87 | 20.24 |  |  |  |  |  | 
Cc1nc(C(=O)NNC(=O)CN)cc2c1[nH]c1ccccc12 | 52.9 | 53.3 | 5.2 |  |  |  | 23.7 |  |  |  | 
Cc1nccc2c1[nH]c1cc(O)ccc12 [HARMOL HYDROCHLORIDE] |  |  |  |  |  |  |  | 130 |  |  | 
Cc1nc(C(=O)NNC(=O)[C@@H](N)C(C)C)cc2c1[nH]c1ccccc12 | 2 | 20.8 | 0.3 |  |  |  | 18.3 |  | 23.8 | 27.12 | Dose-dependent effect
Cc1nc(C(=O)NNC(=O)[C@@H](N)CC(C)C)cc2c1[nH]c1ccccc12 | 1.1 | 23 | 8.2 |  |  |  | 24.49 |  |  |  | 
Cc1nc(C(=O)NNC(=O)[C@@H](N)CCCCN)cc2c1[nH]c1ccccc12 | 52.9 | 58.9 | 4.1 |  |  |  | 23.3 |  |  |  | 
Cc1nc(C(=O)NNC(=O)[C@H](CC(=O)OCc2ccccc2)NC(=O)OC(C)(C)C)cc2c1[nH]c1ccccc12 | 196 | 117 | 5.2 | 21.44 | 18.97 |  |  |  |  |  | 
Cc1nc(C(=O)NNC(=O)[C@@H](N)Cc2c[nH]c3ccccc23)cc2c1[nH]c1ccccc12 | 19.3 | 28.9 | 8.7 |  |  |  | 24.56 |  |  |  | 
Cc1nccc2c1[nH]c1ccccc12 [HARMAN] |  |  |  |  |  |  |  | 130 |  |  | 
Cc1nc(C(=O)NNC(=O)[C@H](Cc2cn(C(=O)OC(C)(C)C)cn2)NC(=O)OC(C)(C)C)cc2c1[nH]c1ccccc12 | 7.7 | 94.6 | 4.8 | 21.32 | 18.87 |  |  |  |  |  | 
Cc1nc(C(=O)NNC(=O)[C@H](CCCCNC(=O)OC(C)(C)C)NC(=O)OC(C)(C)C)cc2c1[nH]c1ccccc12 | 106 | 321 | 3.4 | 22.32 | 19.75 |  |  |  |  |  | 
Cc1nc(C(=O)NNC(=O)[C@H](CC(C)C)NC(=O)OC(C)(C)C)cc2c1[nH]c1ccccc12 | 1.2 | 31.6 | 3.2 | 23.8 | 21.06 |  |  |  |  |  | 
CC[C@H](C)[C@H](N)C(=O)NNC(=O)c1cc2c([nH]c3ccccc32)c(C)n1 | 5.6 | 74 | 3.6 |  |  |  | 23.12 |  |  |  | 
CC[C@H](C)[C@H](NC(=O)OC(C)(C)C)C(=O)NNC(=O)c1cc2c([nH]c3ccccc32)c(C)n1 | 1.4 | 51.1 | 2.4 | 23.3 | 20.62 |  |  |  |  |  | 
Cc1nc(C(=O)NNC(=O)[C@H](C)NC(=O)OC(C)(C)C)cc2c1[nH]c1ccccc12 | 162 | 118 | 20 | 22.67 | 20.06 |  |  |  |  |  | 
Cc1nc(C(=O)NNC(=O)[C@H](CC(N)=O)NC(=O)OC(C)(C)C)cc2c1[nH]c1ccccc12 | 507 | 609 | 19.7 | 24.14 | 21.36 |  |  |  |  |  | 
Cc1nc(C(=O)NNC(=O)[C@@H](NC(=O)OC(C)(C)C)C(C)C)cc2c1[nH]c1ccccc12 | 50 | 156 | 3.7 | 24.01 | 24.01 |  |  |  |  |  | 
Cc1nc(C(=O)NNC(=O)[C@@H]2CCCN2)cc2c1[nH]c1ccccc12 | 44.5 | 48.7 | 5.8 |  |  |  | 24.37 |  |  |  | 
c1ccc2c(c1)[nH]c1cnccc12 [NORHARMANE] |  |  |  |  |  |  |  | 130 |  |  | 
Cc1nc(C(=O)NN)cc2c1[nH]c1ccccc12 | 92.8 | 110 | 32.9 | 26.66 |  |  |  |  |  |  | 
